Screening data as filed in PubChem BioAssay.
This is a sample that favours compounds with a hit; in the whole collection about 4.8% have one here.
UPR XBP1 act: adaptive UPR (XBP1) activation | CHO-XBP1 luciferase reporter, IRE1-XBP1 UPR activation, luminescence; percent of tunicamycin response, DMSO as zero | activation, % at 20 µM | hit rate 0.33% among 330,000 | AID 463104;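 active = versus positive control, 20 µM dose yields 30% or more activation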
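Material: CHO-XBP1 cells stably carrying IRE1-XBP1-driven luciferase reporter / Amount: 1000 cells per well / Compound: 20 µM, 1% DMSO / Times: 6 h treatment, 37 °C / Detection: luciferase luminescence / Measure: % activation of reporter signal versus tunicamycin and DMSO controls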
CSC inhib: cancer stem cell inhibition; cancer stem cell-like cells viability, luminescence; inhibition, % at 7.5 µM; hit rate 1.1% among 300,000; in the data active = inhibition above about 75%; tested in HMLE shEcad cells
Mdm2 MdmX PPI: human Mdm2/MdmX binding inhibition | inhibition, % at 8 µM | O15151+Q00987 | SaOS-2 split-luciferase Mdm2/MdmX complementation, luminescence | hit rate 3% among 330,000;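 active = inhibition of at least 50% at 8 µM in the primary screen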
Beta cell apopt: blocks beta cell apoptosis; INS-1E cytokine-induced death, ATP luminescence, 48 h; percent of positive-control rescue, neutral wells zero; protection from apoptosis, % (test concentration not listed); hit rate 0.8% among 300,000; AID 435005;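 active = Every replicate reaches about 75%, or at least half do and their mean reaches it too, limit read from the data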;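 also: higher means more ATP so stronger rescue from cytokine killing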
UPR CHOP act: activators of apoptotic arm of unfolded protein response (CHOP); CHO-CHOP luciferase reporter, UPR activation, luminescence; percent of tunicamycin response over DMSO baseline; hit rate 0.34% among 330,000; AID 449763; activation, % at 10 µM;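 active = at 10 µM dose, activation of 40% or more, normalized to positive control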
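Assay system: CHO-CHOP cells, stable luciferase reporter of PERK-eIF2a-CHOP signalling / Buffer or medium: F12 plus 10% serum / Compound dosing: one dose, 10 µM in 0.5% DMSO / Times: 6 h compound treatment, 37 °C / Technique: luciferase luminescence / Read-out: % reporter activation, DMSO baseline versus tunicamycin full activation / Benchmarks: tunicamycin and DMSO controls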
SKKanGAS inh: SKKanGAS growth inhibition; inhibition, % at 7.5 µM; hit rate 1.3% among 300,000; S. pyogenes SKKanGAS, kanamycin growth, BacTiter-Glo, 6 h;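 active = mean replicate score, as percent of positive control median, at least 50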;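 also: strain carries kanamycin resistance gene driven by streptokinase promoter and grows in 40 µg/ml kanamycin; loss of luminescence reflects streptokinase promoter inhibition or plain growth inhibition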
Hits are given with their value.

`Cc1ccc(NC(=O)C2CCN(c3ncnc4sc(C)c(C)c34)CC2)cc1S(=O)(=O)N(C)C` gave UPR XBP1 act inactive, CSC inhib inactive, Mdm2 MdmX PPI inactive, Beta cell apopt inactive, UPR CHOP act inactive and SKKanGAS inh inactive.
For CC(C)(C)NC(=O)Cn1nnc(-c2ccc(OCc3c(F)cccc3Cl)cc2)n1 the results were UPR XBP1 act inactive, CSC inhib 78, Mdm2 MdmX PPI inactive, Beta cell apopt inactive, UPR CHOP act inactive and SKKanGAS inh inactive.
Screening O=C(NC(=S)Nc1ccccc1N1CCCC1)c1ccccc1[N+](=O)[O-] returned CSC inhib inactive, Beta cell apopt inactive and SKKanGAS inh inactive.
`CC1CN(CCOc2ccccc2C(C)C)CC(C)O1` (stereo not given) gave UPR XBP1 act inactive, Mdm2 MdmX PPI inactive, UPR CHOP act inactive and SKKanGAS inh inactive.
For CC(=O)N1CCN(C(=O)c2cc(=O)c3ccccc3o2)CC1 the results were UPR XBP1 act inactive, CSC inhib inactive, Mdm2 MdmX PPI inactive, Beta cell apopt inactive, UPR CHOP act inactive and SKKanGAS inh inactive.
COc1ccc(CNC(=O)Cc2csc(NC(=O)Nc3ccccc3OC)n2)cc1 was read as UPR XBP1 act inactive, Mdm2 MdmX PPI inactive, Beta cell apopt inactive, UPR CHOP act inactive and SKKanGAS inh 55.
`O=C(Nc1ccc(NC(=O)c2cccnc2Cl)cc1)c1cccc(Cl)c1` gave UPR XBP1 act inactive, CSC inhib inactive, Mdm2 MdmX PPI inactive, Beta cell apopt inactive, UPR CHOP act inactive and SKKanGAS inh inactive.
CCN(CC)C(=O)c1cccc(NC(=O)C2CCN(C(=O)c3cccs3)CC2)c1 was read as UPR XBP1 act inactive, CSC inhib inactive, Mdm2 MdmX PPI inactive, Beta cell apopt inactive and UPR CHOP act inactive.
Screening CCn1ccnc1CN(C)C(=O)c1cc(COc2ccc(OC)c3ccccc23)on1 returned UPR XBP1 act inactive, CSC inhib inactive, Mdm2 MdmX PPI inactive, Beta cell apopt inactive, UPR CHOP act inactive and SKKanGAS inh inactive.
For O=C(O)c1ccc(-c2nc(-c3ccc(Cl)c(Cl)c3)cs2)cc1 the results were UPR XBP1 act inactive, Mdm2 MdmX PPI inactive, Beta cell apopt inactive, UPR CHOP act inactive and SKKanGAS inh 57.
Screening CCn1c2ccccc2c2cc(/C=N/NC(=O)c3cc(O)cc(O)c3)ccc21 returned UPR XBP1 act inactive, CSC inhib 84, Mdm2 MdmX PPI inactive, Beta cell apopt inactive, UPR CHOP act inactive and SKKanGAS inh inactive.
Screening CCOC(=O)N1CCN(S(=O)(=O)c2ccc(C)c(C)c2)CC1 returned UPR XBP1 act inactive, Mdm2 MdmX PPI inactive, Beta cell apopt inactive, UPR CHOP act inactive and SKKanGAS inh inactive.
O=C(c1ccc(-c2ccc(Cl)cc2)o1)N1CCN(c2ccc([N+](=O)[O-])cc2Cl)CC1 was read as UPR XBP1 act inactive, CSC inhib inactive, Mdm2 MdmX PPI inactive, Beta cell apopt 113, UPR CHOP act inactive and SKKanGAS inh inactive.
Screening O=C(CCc1ccccc1)NNC(=S)NC(=O)c1ccccc1 returned UPR XBP1 act inactive, CSC inhib inactive, Mdm2 MdmX PPI inactive, Beta cell apopt inactive, UPR CHOP act inactive and SKKanGAS inh 63.9.
For Cc1ccc(O)c(CNc2cccc3cccnc23)c1 the results were UPR XBP1 act inactive, CSC inhib inactive, Mdm2 MdmX PPI inactive, Beta cell apopt 102, UPR CHOP act inactive and SKKanGAS inh inactive.
For CCNC(=S)N/N=C/c1cn(Cc2ccc(F)cc2)c2ccccc12 the results were UPR XBP1 act inactive, CSC inhib 89.6, Mdm2 MdmX PPI inactive, Beta cell apopt inactive, UPR CHOP act inactive and SKKanGAS inh inactive.
Screening Cc1ccc([N+](=O)[O-])c(OCCN2CCCCCC2)c1 returned UPR XBP1 act inactive, CSC inhib inactive, Mdm2 MdmX PPI inactive, Beta cell apopt 79, UPR CHOP act inactive and SKKanGAS inh inactive.
`Cn1c(=O)c2c(SCC(=O)N3CCOCC3)nc(-c3ccccc3F)nc2n(C)c1=O` gave UPR XBP1 act inactive, CSC inhib inactive, Mdm2 MdmX PPI inactive, UPR CHOP act inactive and SKKanGAS inh 61.
